Measured values from ChEMBL document CHEMBL4190389, “Synthesis and activity of di- or trisubstituted N-(phenoxyalkyl)- or N-{2-[2-(phenoxy)ethoxy]ethyl}piperazine derivatives on the central nervous system” (Bioorg Med Chem Lett, 2018).
Active and inactive are the calls of the source. The calls are words filed in the database; no cut-off is given here.

Key:
Mus musculus [1] = assay: Anticonvulsant activity in Albino Swiss CD-1 mouse assessed as protection against 50 Hz current-induced seizure at 30 mg/kg, ip; type: functional, organism-based
[2] = molecular target: T1, 5-hydroxytryptamine receptor 1A (Homo sapiens) (UniProt P08908); assay: (§1) Antagonist activity at human 5-HT1A receptor expressed in CHO-K1 cells co-expressing Galpha16 assessed as decrease in serotonin calcium mobilization preincubated for 25 mins followed by serotonin challenge measured for 30 secs by aequorin-derived luminescence assay; type: functional, cell-based
T1 sequence (whole entry): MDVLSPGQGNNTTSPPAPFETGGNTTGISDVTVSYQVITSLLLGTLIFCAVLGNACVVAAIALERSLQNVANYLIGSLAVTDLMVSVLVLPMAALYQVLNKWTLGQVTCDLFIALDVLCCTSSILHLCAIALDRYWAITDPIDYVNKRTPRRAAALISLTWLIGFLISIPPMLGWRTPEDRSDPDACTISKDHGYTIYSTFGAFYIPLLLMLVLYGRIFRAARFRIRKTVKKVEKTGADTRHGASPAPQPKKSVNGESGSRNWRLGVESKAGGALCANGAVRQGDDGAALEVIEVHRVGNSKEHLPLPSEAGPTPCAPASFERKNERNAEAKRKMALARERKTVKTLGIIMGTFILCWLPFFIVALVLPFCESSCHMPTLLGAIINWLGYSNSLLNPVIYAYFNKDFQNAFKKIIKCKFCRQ

[3] = molecular target: T2, 5-hydroxytryptamine receptor 1A (Homo sapiens, UniProt P08908); assay: as §1; type: functional, cell-based
T2 sequence (P08908 whole entry): T1 sequence (whole entry)

Mus musculus [4] = assay: Antidepressant-like activity in Albino Swiss CD-1 mouse assessed as immobility time at 5 mg/kg, ip administered 30 mins prior to test measured for last 4 mins of 6 mins observation by forced swim test (reference value: 153.9 to 201.9 secs); type: functional
Mus musculus [5] = assay: Neurotoxicity in Albino Swiss CD-1 mouse assessed as motor impairment at 30 mg/kg, ip treated 30 mins prior to test by rotarod test; type: toxicity, organism-based; settings: in vivo, 0.5 h
Mus musculus [6] = assay: Anticonvulsant activity in ip dosed Albino Swiss CD-1 mouse assessed as dose required to protect against 50 Hz current-induced seizure; type: functional; settings: Swiss CD-1, ip
[7] = molecular target: 5-hydroxytryptamine receptor 6 (Homo sapiens, UniProt P50406); assay: Displacement of [3H]LSD from recombinant human 5-HT6 receptor expressed in CHO cells cell membranes after 60 mins by liquid scintillation counting method
5-hydroxytryptamine receptor 6, sequence (P50406 whole entry): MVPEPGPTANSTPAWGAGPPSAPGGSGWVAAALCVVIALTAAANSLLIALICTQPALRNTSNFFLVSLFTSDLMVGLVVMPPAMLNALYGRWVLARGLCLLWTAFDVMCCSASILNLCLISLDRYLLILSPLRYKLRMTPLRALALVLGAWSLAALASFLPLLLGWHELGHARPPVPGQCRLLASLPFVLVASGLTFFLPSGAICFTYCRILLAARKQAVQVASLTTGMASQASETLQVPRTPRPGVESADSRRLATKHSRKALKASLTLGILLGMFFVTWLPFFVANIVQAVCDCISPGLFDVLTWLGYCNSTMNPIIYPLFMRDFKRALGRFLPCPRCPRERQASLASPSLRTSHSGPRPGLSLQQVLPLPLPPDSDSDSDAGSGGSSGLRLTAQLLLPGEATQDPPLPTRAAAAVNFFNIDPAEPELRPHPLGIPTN

[8] = Protection index, ratio of TD50 for motor impairment in ip dosed Swiss albino CD-1 mouse to ED50 for protection against 50 Hz current-induced seizures in ip dosed Swiss albino CD-1 mouse; type: toxicity, organism-based, Swiss CD-1; settings: in vivo, read-out: Ratio TD50/ED50
D(2) dopamine receptor [9] = molecular target: T3, D(2) dopamine receptor (Homo sapiens, UniProt P14416); assay: Displacement of [3H]methylspiperonee from recombinant human D2 receptor expressed in HEK293 cell membranes at 10^-5 M after 60 mins by liquid scintillation counting method
T3 sequence (P14416 whole entry): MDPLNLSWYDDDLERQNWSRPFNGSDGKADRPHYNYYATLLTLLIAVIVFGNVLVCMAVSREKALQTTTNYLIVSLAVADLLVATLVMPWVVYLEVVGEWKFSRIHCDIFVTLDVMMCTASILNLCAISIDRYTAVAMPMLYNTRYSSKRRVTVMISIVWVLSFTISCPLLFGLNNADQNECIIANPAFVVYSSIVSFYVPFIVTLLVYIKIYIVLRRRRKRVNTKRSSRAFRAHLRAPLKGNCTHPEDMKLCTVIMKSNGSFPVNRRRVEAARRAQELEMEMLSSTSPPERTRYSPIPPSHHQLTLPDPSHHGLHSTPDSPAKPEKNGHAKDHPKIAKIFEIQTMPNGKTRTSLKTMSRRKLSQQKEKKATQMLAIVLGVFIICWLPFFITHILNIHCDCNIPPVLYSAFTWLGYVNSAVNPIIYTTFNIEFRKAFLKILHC

Mus musculus [10] = assay: Antidepressant-like activity in Albino Swiss CD-1 mouse assessed as immobility time at 10 mg/kg, ip administered 30 mins prior to test measured for last 4 mins of 6 mins observation by forced swim test (reference value: 153.9 to 201.9 secs); type: functional
Mus musculus [11] = assay: Toxicity in Albino Swiss CD-1 mouse assessed as death at 100 mg/kg, ip; type: organism-based; settings: in vivo
Method in brief: (§2)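 Deaths counted in mice during maximal electroshock (MES) seizure testing after i.p. dosing, 6 mice per dose (3 or 1 at some top doses); recorded as number dead/number tested alongside protection and rotarod motor impairment (10 rpm); untreated control group included.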

Mus musculus [12] = assay: Antidepressant-like activity in Albino Swiss CD-1 mouse assessed as immobility time at 20 mg/kg, ip administered 30 mins prior to test measured for last 4 mins of 6 mins observation by forced swim test (reference value: 153.9 to 201.9 secs); type: functional
[13] = molecular target: T4, 5-hydroxytryptamine receptor 7 (Homo sapiens, UniProt P34969); assay: biochemical; type: cell-based, CHO
T4 sequence (P34969 whole entry): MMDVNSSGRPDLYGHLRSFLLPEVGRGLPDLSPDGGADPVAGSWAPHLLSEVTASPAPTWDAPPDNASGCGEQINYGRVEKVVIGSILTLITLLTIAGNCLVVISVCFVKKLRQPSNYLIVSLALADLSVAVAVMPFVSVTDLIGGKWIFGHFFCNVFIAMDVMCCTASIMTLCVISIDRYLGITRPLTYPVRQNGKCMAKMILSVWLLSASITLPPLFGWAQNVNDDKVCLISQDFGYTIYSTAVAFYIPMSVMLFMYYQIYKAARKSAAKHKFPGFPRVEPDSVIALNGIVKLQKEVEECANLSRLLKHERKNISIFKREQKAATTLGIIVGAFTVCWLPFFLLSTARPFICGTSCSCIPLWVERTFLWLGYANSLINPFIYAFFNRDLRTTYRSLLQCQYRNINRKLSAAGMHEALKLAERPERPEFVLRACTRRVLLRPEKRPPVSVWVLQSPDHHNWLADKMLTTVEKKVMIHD

[14] = molecular target: T5, Alpha-1A adrenergic receptor (Homo sapiens, UniProt P35348); assay: Displacement of [3H]prazosin from recombinant human alpha1 adrenoceptor expressed in CHO cell membranes after 30 mins by liquid scintillation counting method
T5 sequence (P35348 whole entry): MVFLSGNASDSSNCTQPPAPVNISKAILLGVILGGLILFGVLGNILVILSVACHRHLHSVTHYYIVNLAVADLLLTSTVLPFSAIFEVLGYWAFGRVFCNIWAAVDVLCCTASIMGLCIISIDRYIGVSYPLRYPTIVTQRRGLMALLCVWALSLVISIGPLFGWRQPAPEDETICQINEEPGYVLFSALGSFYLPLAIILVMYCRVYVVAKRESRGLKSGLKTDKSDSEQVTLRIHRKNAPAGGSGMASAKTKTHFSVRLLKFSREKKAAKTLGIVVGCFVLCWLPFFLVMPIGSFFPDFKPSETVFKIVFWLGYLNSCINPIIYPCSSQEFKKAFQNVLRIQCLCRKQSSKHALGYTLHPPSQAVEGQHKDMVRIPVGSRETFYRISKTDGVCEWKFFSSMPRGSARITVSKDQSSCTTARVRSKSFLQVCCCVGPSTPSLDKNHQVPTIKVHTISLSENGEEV

[15] = Neurotoxicity in ip dosed Albino Swiss CD-1 mouse assessed as minimum dose required to induce motor impairment treated 30 mins prior to test by rotarod test; type: toxicity, organism-based; settings: in vivo
[16] = molecular target: T6, 5-hydroxytryptamine receptor 2A (Homo sapiens, UniProt P28223); assay: biochemical; type: cell-based, HEK293
T6 sequence (P28223 whole entry): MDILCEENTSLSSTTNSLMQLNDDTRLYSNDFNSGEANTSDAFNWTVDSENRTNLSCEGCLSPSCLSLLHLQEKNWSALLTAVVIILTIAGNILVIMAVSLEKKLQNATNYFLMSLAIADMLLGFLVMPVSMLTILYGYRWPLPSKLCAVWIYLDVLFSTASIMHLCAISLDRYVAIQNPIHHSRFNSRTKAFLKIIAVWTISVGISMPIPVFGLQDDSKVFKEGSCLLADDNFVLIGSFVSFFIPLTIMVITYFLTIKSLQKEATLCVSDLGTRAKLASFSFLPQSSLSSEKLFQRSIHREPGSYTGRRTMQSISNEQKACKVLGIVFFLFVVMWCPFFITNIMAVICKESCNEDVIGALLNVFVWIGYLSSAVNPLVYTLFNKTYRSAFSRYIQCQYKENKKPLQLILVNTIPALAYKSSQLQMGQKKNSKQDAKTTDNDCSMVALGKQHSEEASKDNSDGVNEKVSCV

[17] = molecular target: T2, 5-hydroxytryptamine receptor 1A; assay: Displacement of [3H]8-OH-DPAT from recombinant human 5-HT1A receptor expressed in HEK293 cell membranes after 60 mins by liquid scintillation counting method
Mus musculus [18] = assay: Toxicity in Albino Swiss CD-1 mouse assessed as death at 15 to 30 mg/kg, ip; type: organism-based; settings: in vivo; method in brief: as §2
Mus musculus [19] = assay: Toxicity in Albino Swiss CD-1 mouse assessed as effect on locomotory activity at 5 to 10 mg/kg, ip administered for 30 mins prior to test measured for 1 min; type: organism-based; settings: in vivo
Method in brief: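 Mice dosed i.p. 30 min before test; vehicle groups received 0.9% NaCl. Spontaneous locomotion scored as number of crossings during a 1-min session. Each dose compared with its own vehicle group by Student t-test; mean ± SEM, n = 8–10 mice per group.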

[20] = molecular target: T1, 5-hydroxytryptamine receptor 1A (Homo sapiens); assay: Antagonist activity at human 5-HT1A receptor expressed in CHO-K1 cells co-expressing Galpha16 assessed as decrease in serotonin-induced calcium mobilization preincubated for 25 mins followed by serotonin challenge measured for 30 secs by aequorin-derived luminescence assay relative to control; type: functional, cell-based
[21] = molecular target: T1, 5-hydroxytryptamine receptor 1A (Homo sapiens); assay: Agonist activity at human 5-HT1A receptor expressed in CHO-K1 cells co-expressing Galpha16 assessed as increase in calcium mobilization measured for 30 secs by aequorin-derived luminescence assay relative to serotonin; type: functional, cell-based
Mus musculus [22] = assay: Anxiolytic-like activity in Albino Swiss CD-1 mouse assessed as increase in number of punished crossings at 2.5 mg/kg, ip administered for 30 mins prior to test measured for 1 min by four-plate test; type: functional, organism-based
Method in brief: (§3)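 Four-plate test in mice, i.p., 30 min before test; vehicle 0.9% NaCl; doses 1.25–10 mg/kg; number of punished crossings counted; mean ± SEM, n = 8–10 mice per group; ANOVA F statistics.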

Mus musculus [23] = assay: Anxiolytic-like activity in Albino Swiss CD-1 mouse assessed as increase in number of punished crossings at 5 mg/kg, ip administered for 30 mins prior to test measured for 1 min by four-plate test; type: functional, organism-based; method in brief: as §3
D(2) dopamine receptor [24] = molecular target: T3, D(2) dopamine receptor; assay: Antagonist activity at human D2 receptor expressed in CHO-K1 cells co-expressing Galphaqi5 assessed as decrease in apomorphine-induced calcium mobilization preincubated for 30 mins followed by apomorphine challenge measured for 30 secs by aequorin-derived luminescence assay; type: functional, cell-based
[25] = molecular target: T4, 5-hydroxytryptamine receptor 7; assay: Antagonist activity at human 5-HT7 receptor expressed in CHO-K1 cells assessed as decrease in serotonin-induced cAMP level after 1 hr by TR-FRET assay; type: functional, cell-based
Mus musculus [26] = assay: Toxicity in Albino Swiss CD-1 mouse assessed as death at 20 to 40 mg/kg, ip; type: organism-based; settings: in vivo; method in brief: as §2
[27] = molecular target: T4, 5-hydroxytryptamine receptor 7; assay: Antagonist activity at human 5-HT7 receptor expressed in CHO-K1 cells assessed as decrease in serotonin-induced cAMP level after 1 hr by TR-FRET assay relative to control; type: functional, cell-based
D(2) dopamine receptor [28] = molecular target: T3, D(2) dopamine receptor; assay: Agonist activity at human D2 receptor expressed in CHO-K1 cells co-expressing Galphaqi5 assessed as increase apomorphine-induced calcium mobilization measured for 30 secs by aequorin-derived luminescence assay relative to apomorphine; type: functional, cell-based
[29] = molecular target: T4, 5-hydroxytryptamine receptor 7; assay: Agonist activity at human 5-HT7 receptor expressed in CHO-K1 cells assessed as increase in serotonin-induced cAMP level after 1 hr by TR-FRET assay relative to serotonin; type: functional, cell-based
[30] = molecular target: T6, 5-hydroxytryptamine receptor 2A; assay: Antagonist activity at human 5-HT2A receptor expressed in CHO-K1 cells co-expressing Galpha16 assessed as decrease in serotonin calcium mobilization preincubated for 30 mins followed by serotonin challenge measured for 30 secs by aequorin-derived luminescence assay; type: functional, cell-based
D(2) dopamine receptor [31] = molecular target: T3, D(2) dopamine receptor; assay: Displacement of [3H]methylspiperonee from recombinant human D2 receptor expressed in HEK293 cells cell membranes after 60 mins by liquid scintillation counting method
Mus musculus [32] = assay: Toxicity in Albino Swiss CD-1 mouse assessed as effect on locomotory activity at 1.25 to 5 mg/kg, ip administered for 30 mins prior to test measured for 1 min; type: organism-based; settings: in vivo

SMILES | Kb [2] [nM] | IC50 [3] [nM] | Time (Mus musculus [4]) [s] | ED50 (Mus musculus [6]) [mg/kg] | Ki [7] [nM] | selectivity ratio [8] | Time (Mus musculus [10]) [s] | Time (Mus musculus [12]) [s] | Ki [13] [nM] | Ki [14] [nM] | TD50 at 0.5 h [15] [mg/kg] | Ki [16] [nM] | Ki [17] [nM] | Emax [20] [%] | Emax [21] [%] | further results
Cc1cc(C)c(OCCOCCN2CCN(CCc3ccccc3)CC2)c(C)c1.Cl.Cl | 291 | 1180 | 170.5 | 18 | 2150 | 2.96 | 173.8 | 178.4 | 1050 | 772 | 53.3 | 2810 | 552 | 45 | 10 | Activity (Mus musculus [1]): Active; Activity (Mus musculus [5]): Non-Toxic; inhibition (D(2) dopamine receptor [9]): inactive; Activity (Mus musculus [11]): Toxic; Activity (Mus musculus [18]): Non-Toxic; Activity (Mus musculus [19]): Non-Toxic
COc1ccccc1N1CCN(CCOCCOc2c(C)cc(C)cc2C)CC1.Cl.Cl | 13.9 | 56.8 | 138.5 | 26.3 | 2430 | 1.19 | 131.3 | 150.6 | 70 | 15 | 31.5 | 245 | 5 | 20 | 3 | Activity (Mus musculus [22]): Active; Activity (Mus musculus [23]): Active; IC50 (D(2) dopamine receptor [24]): 82 nM; Kb (D(2) dopamine receptor [24]): 24.4 nM; IC50 [25]: 1840 nM; Kb [25]: 783 nM; Activity (Mus musculus [26]): Non-Toxic; Emax [27]: 3%; Emax (D(2) dopamine receptor [28]): 1%; Emax [29]: 11%; IC50 [30]: 18200 nM; Ki (D(2) dopamine receptor [31]): 189 nM; Activity (Mus musculus [32]): Non-Toxic
